From ChEMBL document CHEMBL3112565, “Identification of small molecule sphingomyelin synthase inhibitors” (Eur J Med Chem, 2014) come the findings set out here.

Active and inactive are the calls of the source.

Data set [1] deals with T1, Phosphatidylcholine:ceramide cholinephosphotransferase 2 (Homo sapiens, UniProt Q8NHU3).
T1 sequence (Q8NHU3 whole entry): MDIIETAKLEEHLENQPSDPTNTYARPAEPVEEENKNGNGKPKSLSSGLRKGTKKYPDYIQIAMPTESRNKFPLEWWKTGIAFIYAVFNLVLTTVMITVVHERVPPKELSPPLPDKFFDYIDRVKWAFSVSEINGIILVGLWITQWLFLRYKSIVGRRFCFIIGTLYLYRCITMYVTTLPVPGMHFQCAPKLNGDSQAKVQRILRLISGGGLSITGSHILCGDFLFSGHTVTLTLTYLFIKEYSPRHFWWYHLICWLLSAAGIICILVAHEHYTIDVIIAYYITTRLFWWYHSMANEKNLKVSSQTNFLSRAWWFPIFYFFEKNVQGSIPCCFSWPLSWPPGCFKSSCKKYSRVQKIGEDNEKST
Put plainly: Inhibition of SMS2 (unknown origin) expressed in H5 insect cells using C6-NBD-Cer as substrate at 100 uM after 1 hr. An outline of the steps: (§1)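 SMS2 came from homogenate of H5 insect cells overexpressing it, prepared at 50 mg pellet/mL in 0.25 M sucrose, 50 mM Tris-HCl pH 7.4, 1 mM EDTA and spun at 12,000 rpm for 10 min. The enzyme (2 µg total protein) was preincubated with inhibitor for 30 min at 37 °C in 10 mM HEPES pH 7.4, 3 mM MnCl2, 0.3% BSA. Reaction was started with 1.01 mM C6-NBD-Cer plus DMPC in DMSO and run 1 h at 37 °C. Product was quantified by HPLC as for SMS.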

Data set [2] has as its target T1, Phosphatidylcholine:ceramide cholinephosphotransferase 2. Description: Inhibition of SMS2 (unknown origin) expressed in H5 insect cells using C6-NBD-Cer as substrate after 1 hr. The essentials:
as §1

Data set [3] is described as follows: Inhibition of sphingomyelin synthase in ICR mouse liver homogenates using C6-NBD-Cer as substrate after 2 hrs. The class given is tissue-based. An outline of the steps: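 Enzyme was the 12,000 rpm supernatant of ICR mouse liver homogenized at 300 mg/mL in 0.25 M sucrose, 50 mM Tris-HCl pH 7.4, 1 mM EDTA; 2 µg protein per assay. Preincubated with inhibitor 30 min at 37 °C in 10 mM HEPES pH 7.4, 3 mM MnCl2, 0.3% BSA. C6-NBD-ceramide and DMPC were then added and the reaction ran 2 h at 37 °C before ethanol quench. C6-NBD-SM was measured by C18 HPLC with fluorescence detection (ex 475/em 525 nm). IC50 from five inhibitor concentrations, triplicate, log[inhibitor] vs response fit.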

Data set [4] deals with Sphingomyelin synthase (Mus musculus). Put plainly: Inhibition of SMS in ICR mouse liver homogenate using C6-NBD-Cer as substrate after 2 hrs.
In data set [5] the test system is Mus musculus. Put plainly: Inhibition of sphingomyelin synthase in ICR mouse assessed as decrease of sphingomyelin level in plasma at 6 mg/kg, iv after 2 hrs. The class given is functional, organism-based. More on the design: dose 6 mg/kg. An outline of the steps: (§2)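 Female ICR mice (about 25 g), n=5 per group, received 150 µg (6 mg/kg) in 15 µL DMSO plus 185 µL PBS pH 7.4, given i.v. or i.p.; controls got vehicle i.v. Blood was taken from the eye after 2 h and frozen in liquid nitrogen. Plasma ceramide and sphingomyelin were measured by mass spectrometry. Groups compared by Student's t-test.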

The subject of data set [6] is Mus musculus. Description: Inhibition of sphingomyelin synthase in ICR mouse assessed as decrease of sphingomyelin level in plasma at 6 mg/kg, ip after 2 hrs. The class given is functional, organism-based. Set-up: dose 6 mg/kg. The essentials:
as §2

Data set [7] relates to Mus musculus. Description: Inhibition of sphingomyelin synthase in ICR mouse assessed as increase of ceramide level in plasma at 6 mg/kg, ip after 2 hrs. In kind it is functional, organism-based. Set-up: dose 6 mg/kg. The essentials: as §2
Data set [8] can be described thus: Cytotoxicity against human HuH7 cells assessed as cell viability after 17 hrs by MTT assay. In kind it is cell-based, Huh-7. The essentials:
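Huh-7 cells exposed to a range of concentrations for 17 h, then viability read by MTT. CC50 is the concentration giving 50% inhibition relative to vehicle (0.25% DMSO). Quintuplicate samples; mean of at least two independent tests.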

Data set [9] has as its system Mus musculus. Description: Inhibition of sphingomyelin synthase in ICR mouse assessed as increase of ceramide level in plasma at 6 mg/kg, iv after 2 hrs. In kind it is functional, organism-based. Set-up: dose 6 mg/kg. The essentials:
as §2

A short description of data set [10]: Inhibition of sphingomyelin synthase (unknown origin). More on the design: species or system Homo sapiens.
Data set [11] in a line: Half life in saline solution at 24 degC. In kind it is ADME.
The nature of data set [12]: Inhibition of sphingomyelin synthase (unknown origin) by cell based assay. To be noted: Homo sapiens.

For `c1ccc(COc2ccccc2C(Nc2ccccc2)c2nnn[nH]2)cc1` (centres undefined), the IC50 – broadly, the concentration needed to halve the response being measured – in [1] was “Not Active”. `N#CC(Nc1ccccc1)c1cccc(OCc2ccccc2)c1` (centres undefined) displayed a half-inhibitory concentration (IC50) in [2] of 50.7 µM. For the compound `N#CC(Nc1ccc(Cl)cc1)c1ccccc1OCc1ccccc1` (centres undefined), the IC50 amounted to 22.5 µM in [2] and 93.9 µM in [3]. In data set [2], `Cc1ccccc1NC(C#N)c1ccccc1OCc1ccccc1` (centres undefined) showed an IC50 of 67.2 µM. Still for that read-out and setting: for `N#CC(Nc1ccc(O)cc1)c1ccccc1OCc1ccccc1` (centres undefined) the value was 24.4 µM. For `N#CC(Nc1cccnc1)c1ccccc1OCc1ccccc1` (centres undefined), it took 35 µM to reach half-maximal inhibition in data set [2] (IC50).

Consider `N#CC(Nc1ccccc1Cl)c1ccccc1OCc1ccccc1` (centres undefined), for which the values for the IC50 in data set [2] and in [3] were 15.8 µM and 90.8 µM, respectively. Regarding `N#CC(Nc1ccccc1[N+](=O)[O-])c1ccccc1OCc1ccccc1` (centres undefined), the IC50 in [2] turned out to be 27.4 µM. On to `c1ccc(COc2ccccc2CNc2ccccc2)cc1`, for which the IC50 entry in data set [1] was “Not Active”.

Regarding `N#CC(Nc1ccccc1O)c1ccccc1OCc1ccccc1` (centres undefined), the IC50 in data set [2] came to 19 µM. In the case of `COc1cccc(NC(C#N)c2ccccc2OCc2ccccc2)c1` (centres undefined), the IC50 entry in [1] was “Not Active”. The compound `NC(=O)C(Nc1ccccc1)c1ccccc1OCc1ccccc1` (centres undefined) yielded an IC50 in [2] of 135 µM. For `N#CC(Nc1ccccc1)c1ccc(OCc2ccccc2)cc1` (centres undefined), the half-maximal inhibitory concentration (IC50) entry in data set [1] is on record as “Not Active”. On to `N#CC(Nc1ccccc1)c1ccccc1` (centres undefined), for which the IC50 entry in data set [1] is recorded as “Not Active”. Consider `N#CC1c2ccccc2OC(c2ccccc2O)N1c1ccccc1` (centres undefined), for which the IC50 in data set [4] turned out to be 75 µM. This lies in the double-digit micromolar range. For the compound `COc1ccccc1NC(C#N)c1ccccc1OCc1ccccc1` (centres undefined), the IC50 was 12.4 µM in data set [2] and 35.8 µM in data set [3]. Regarding `Cc1cccc(C)c1NC(C#N)c1ccccc1OCc1ccccc1` (centres undefined), half-maximal inhibition in data set [2] (IC50) required 31.5 µM. This lies in the double-digit micromolar range. In the case of `N#CC(Nc1ccccc1)c1ccccc1OCc1ccccc1` (centres undefined), the half-maximal inhibitory concentration (IC50) in data set [2] was 13.5 µM; in [3] it was 24.5 µM. In addition, the inhibition entry in the data set with Mus musculus [5], in the data set with Mus musculus [6], in the data set with Mus musculus [7] and in the data set on Mus musculus [9] was “Active” in each case. Also, the CC50 (in general, the concentration giving 50% cytotoxicity) at 17 h in [8] turned out to be 245 µM. Take `O=C(C(c1ccccc1)c1ccccc1)N1CCN(CC(O)COc2cccc3ncccc23)CC1` (centres undefined): in data set [10], the half-maximal inhibitory concentration (IC50) was > 500 µM. `N#Cc1ccccc1NC(C#N)c1ccccc1OCc1ccccc1` (centres undefined): in data set [2], half-maximal inhibition (IC50) was put at 20.3 µM.

For the compound `S=C(OC1CC2CC1C1CCCC21)[S][K]` (centres undefined), the half-life (as a rule, the time needed for the level to fall by half in the phase considered) in data set [11] amounted to 19.5 min. For the compound `COc1ccc(NC(C#N)c2ccccc2OCc2ccccc2)cc1` (centres undefined), in [2], the IC50 was found to be 48.1 µM. With `S=C(S)OC1CC2CC1C1CCCC21` (centres undefined), the IC50 turned out to be 224 µM in data set [2], 375 µM in data set [10] and 402 µM in data set [3]. The EC50 (in general, the concentration at which the effect is half-maximal) in data set [12] amounted to 90 µM. As to `N#CC(Nc1ccc(C(N)=O)cc1)c1ccccc1OCc1ccccc1` (centres undefined), the IC50 in [2] came out at 80.5 µM; in data set [3] it was 196 µM. In [2], `Cc1ccc(NC(C#N)c2ccccc2OCc2ccccc2)cc1` (centres undefined) yielded an IC50 of 20.8 µM. The same measure, in the same setting: for `N#CC(NCc1ccco1)c1ccccc1OCc1ccccc1` (centres undefined) the value was 71 µM.
